Measurements taken from ChEMBL document CHEMBL3860061, “A Novel Parkinson's Disease Drug Candidate with Potent Anti-neuroinflammatory Effects through the Src Signaling Pathway” (J Med Chem, 2016).
Activity calls are given as the source filed them. No cut-off for these calls is given here.

Key:
[1] = biological target: Proto-oncogene tyrosine-protein kinase Src (Mus musculus) (UniProt P05480); experiment: Inhibition of Src signaling pathway in mouse BV2 cells assessed as suppression of LPS-induced NO release at […] preincubated for 1 hr followed by LPS addition measured after 24 hrs relative to control by Griess assay; type: cell-based; conditions: BV-2
Proto-oncogene tyrosine-protein kinase Src (Mus musculus), sequence (P05480 2-535 limits assumed): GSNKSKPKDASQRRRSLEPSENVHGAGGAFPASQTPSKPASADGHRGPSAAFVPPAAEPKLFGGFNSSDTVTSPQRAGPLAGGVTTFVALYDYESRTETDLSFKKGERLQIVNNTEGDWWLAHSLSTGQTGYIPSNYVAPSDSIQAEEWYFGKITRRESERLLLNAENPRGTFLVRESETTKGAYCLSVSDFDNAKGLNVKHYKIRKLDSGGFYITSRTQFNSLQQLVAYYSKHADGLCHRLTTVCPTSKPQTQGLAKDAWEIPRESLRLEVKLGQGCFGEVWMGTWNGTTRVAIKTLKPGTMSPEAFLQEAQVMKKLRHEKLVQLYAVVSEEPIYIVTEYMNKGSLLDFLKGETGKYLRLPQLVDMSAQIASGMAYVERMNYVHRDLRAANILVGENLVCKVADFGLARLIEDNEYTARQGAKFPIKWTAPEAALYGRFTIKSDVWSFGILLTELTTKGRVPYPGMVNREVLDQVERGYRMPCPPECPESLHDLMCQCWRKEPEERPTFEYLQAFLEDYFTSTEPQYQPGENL

[2] = biological target: Proto-oncogene tyrosine-protein kinase Src (Mus musculus, UniProt P05480); experiment: Inhibition of Src in mouse BV2 cells assessed as suppression of LPS-induced NO release preincubated for 1 hr followed by LPS addition measured after 24 hrs by Griess assay; type: cell-based, BV-2
Proto-oncogene tyrosine-protein kinase Src, sequence (P05480 2-535 limits assumed): as above
In short: (§1)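 BV-2 cells in DMEM/10% FBS, plated at 5×10^3 per well. After 24 h, treated at 100, 50, 10, 5, 1 and 0.1 µM; 1 h later LPS 300 ng/mL added. After another 24 h, nitrite in the medium measured by Griess assay.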

[3] = biological target: Proto-oncogene tyrosine-protein kinase Src (Rattus norvegicus) (UniProt Q9WUD9); experiment: Inhibition of Src in Sprague-Dawley rat primary mixed mesecephalic neuron/glial cells assessed as suppression of LPS-induced IL-1beta expression at 10 uM preincubated for 1 hr followed by LPS challenge measured after 5 hrs by ELISA
Proto-oncogene tyrosine-protein kinase Src (Rattus norvegicus), sequence (Q9WUD9 2-536 limits assumed): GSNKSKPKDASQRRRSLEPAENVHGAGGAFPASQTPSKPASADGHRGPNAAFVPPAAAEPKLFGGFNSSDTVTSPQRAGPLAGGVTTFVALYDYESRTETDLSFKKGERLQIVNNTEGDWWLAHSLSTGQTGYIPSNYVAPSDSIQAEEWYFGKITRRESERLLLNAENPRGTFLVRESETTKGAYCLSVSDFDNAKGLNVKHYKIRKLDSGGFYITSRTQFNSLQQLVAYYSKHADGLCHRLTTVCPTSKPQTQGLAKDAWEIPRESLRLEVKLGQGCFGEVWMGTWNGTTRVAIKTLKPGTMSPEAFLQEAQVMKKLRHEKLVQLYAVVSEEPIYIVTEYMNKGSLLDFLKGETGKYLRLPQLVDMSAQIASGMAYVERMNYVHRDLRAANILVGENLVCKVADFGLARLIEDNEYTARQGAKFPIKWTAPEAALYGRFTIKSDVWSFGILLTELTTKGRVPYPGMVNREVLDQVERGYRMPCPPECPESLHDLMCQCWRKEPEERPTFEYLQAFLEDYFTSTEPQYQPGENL
In short: (§2)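 Mixed mesencephalic neuron/glia cultures from E14 Sprague-Dawley rats, used at 7 days. Agent at 10 µM added 1 h before LPS 100 ng/mL; IL-1β and TNF-α in medium measured by ELISA after 5 h, n = 6.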

[4] = biological target: Proto-oncogene tyrosine-protein kinase Src (Rattus norvegicus) (UniProt Q9WUD9); experiment: Inhibition of Src in Sprague-Dawley rat primary mixed mesecephalic neuron/glial cells assessed as suppression of LPS-induced TNFalpha expression at 10 uM preincubated for 1 hr followed by LPS challenge measured after 5 hrs by ELISA; in short: as §2
[5] = biological target: Proto-oncogene tyrosine-protein kinase Src (Rattus norvegicus) (UniProt Q9WUD9); experiment: Inhibition of SRC in Sprague-Dawley rat primary mixed mesecephalic neuron/glial cells assessed as protection against LPS-induced dopaminergic neuro-toxicity by measuring TH expression at 10 uM preincubated for 1 hr followed by LPS challenge measured after 7 days by Western blot analysis
In short: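 Mixed mesencephalic neuron/glia cultures from E14 Sprague-Dawley rats, used at 7 days. Agent at 10 µM added 1 h before LPS 100 ng/mL; TH measured by Western blot after 7 days, n = 4.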

[6] = AUC (0 to infinity) in ICR mouse blood at 50 mg/kg, ig up to 8 hrs by LC/MS/MS analysis; type: ADME, organism-based; set-up: dose 50 mg/kg, route […], time infinity; conditions: in vivo, po
In short: (§3)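 Male ICR mice (22–25 g), fasted 16 h, single intragastric dose of 50 mg/kg. Blood and brain sampled at 5, 15, 30 min and 1, 2, 4, 8 h after decapitation. Plasma spun 4000 rpm 5 min; brain homogenised in saline and spun. Extracts run by LC/MS/MS on C18 columns at 30 °C, isocratic 70% acetonitrile (1% TFA)/30% water, 0.2 mL/min. Mean ± SD, n = 6.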

[7] = Half life in ICR mouse blood at 50 mg/kg, ig up to 8 hrs by LC/MS/MS analysis; type: ADME, organism-based; conditions: po; in short: as §3
[8] = Cmax in ICR mouse blood at 50 mg/kg, ig up to 8 hrs by LC/MS/MS analysis; type: ADME, organism-based; set-up: dose 50 mg/kg, route […]; conditions: po; in short: as §3
[9] = AUC (0 to infinity) in ICR mouse brain at 50 mg/kg, ig up to 8 hrs by LC/MS/MS analysis; type: ADME, organism-based; set-up: dose 50 mg/kg, route […], time infinity; conditions: in vivo, po, BLD = below limit of detection; in short: as §3
[10] = Cmax in ICR mouse brain at 50 mg/kg, ig up to 8 hrs by LC/MS/MS analysis; type: ADME, organism-based; set-up: dose 50 mg/kg, route […]; conditions: in vivo, po, BLD = below limit of detection; in short: as §3
[11] = Drug uptake in ICR mouse plasma at 50 mg/kg, ig after 5 mins by LC/MS/MS analysis; type: ADME, organism-based; conditions: in vivo, po
[12] = biological target: Proto-oncogene tyrosine-protein kinase Src (Mus musculus) (UniProt P05480); experiment: Inhibition of Src signaling pathway in mouse BV2 cells assessed as suppression of LPS-induced NO release at 0.1 to 100 uM preincubated for 1 hr followed by LPS addition measured after 24 hrs relative to control by Griess assay; type: cell-based; conditions: BV-2; in short: as §1
[13] = biological target: Proto-oncogene tyrosine-protein kinase Src (Rattus norvegicus) (UniProt Q9WUD9); experiment: Inhibition of Src in Sprague-Dawley rat primary mixed mesecephalic neuron/glial cells assessed as suppression of LPS-induced microglia activation by measuring Iba-1 expression at 10 uM preincubated for 1 hr followed by LPS challenge measured after 24 hrs
Mus musculus [14] = experiment: Hepatotoxicity in ICR mouse at 1000 mg/kg administered through oral gavage for 14 consecutive days; type: toxicity, organism-based; conditions: in vivo
In short: (§4)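 Mice dosed by oral gavage at 250, 500 and 1000 mg/kg for 14 consecutive days. General condition monitored throughout; liver and kidney clinical chemistry assessed.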

[15] = biological target: Voltage-gated inwardly rectifying potassium channel KCNH2 (Homo sapiens, UniProt Q12809); experiment: Inhibition of human ERG by whole cell voltage clamp assay
Voltage-gated inwardly rectifying potassium channel KCNH2, sequence (Q12809 whole entry): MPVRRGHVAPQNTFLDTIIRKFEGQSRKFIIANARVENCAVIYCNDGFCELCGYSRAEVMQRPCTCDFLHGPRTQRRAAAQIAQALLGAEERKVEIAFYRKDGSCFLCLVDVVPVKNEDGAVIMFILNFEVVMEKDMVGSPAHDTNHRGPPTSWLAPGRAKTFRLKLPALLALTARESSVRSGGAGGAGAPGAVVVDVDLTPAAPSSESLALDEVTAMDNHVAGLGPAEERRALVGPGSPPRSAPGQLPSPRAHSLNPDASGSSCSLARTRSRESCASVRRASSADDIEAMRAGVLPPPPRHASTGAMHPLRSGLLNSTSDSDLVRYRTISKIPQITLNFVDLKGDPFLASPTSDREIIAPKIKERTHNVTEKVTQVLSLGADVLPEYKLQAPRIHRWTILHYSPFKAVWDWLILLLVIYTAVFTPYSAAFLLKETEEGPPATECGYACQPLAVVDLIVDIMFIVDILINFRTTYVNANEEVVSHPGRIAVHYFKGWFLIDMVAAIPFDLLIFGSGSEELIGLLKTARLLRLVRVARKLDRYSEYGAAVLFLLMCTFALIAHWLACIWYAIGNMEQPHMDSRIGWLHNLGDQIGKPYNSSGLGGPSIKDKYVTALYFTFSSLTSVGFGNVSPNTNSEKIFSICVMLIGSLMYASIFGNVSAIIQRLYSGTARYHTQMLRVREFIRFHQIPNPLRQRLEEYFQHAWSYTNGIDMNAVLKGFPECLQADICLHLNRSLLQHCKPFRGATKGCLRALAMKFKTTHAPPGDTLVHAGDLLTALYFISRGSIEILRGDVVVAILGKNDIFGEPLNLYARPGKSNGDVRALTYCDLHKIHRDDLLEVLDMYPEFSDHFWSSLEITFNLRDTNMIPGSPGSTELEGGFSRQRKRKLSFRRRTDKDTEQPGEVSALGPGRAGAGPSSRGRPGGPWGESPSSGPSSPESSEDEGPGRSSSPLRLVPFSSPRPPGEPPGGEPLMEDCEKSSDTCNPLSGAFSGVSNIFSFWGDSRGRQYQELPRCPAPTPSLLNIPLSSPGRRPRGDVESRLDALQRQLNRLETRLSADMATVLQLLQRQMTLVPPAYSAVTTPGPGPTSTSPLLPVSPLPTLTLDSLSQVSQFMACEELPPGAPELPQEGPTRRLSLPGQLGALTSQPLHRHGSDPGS
In short: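 Whole-cell voltage clamp. Internal solution: KCl 130 mM, MgCl2 1 mM, EGTA 5 mM, ATP-Mg 5 mM, HEPES 10 mM, pH 7.2. Bath: NaCl 137, CaCl2 1.8, KCl 4, MgCl2 1, glucose 5, HEPES 10 mM, pH 7.4. From a holding potential of −70 mV, 2-s steps to 50 mV in 10 mV increments every 15 s; tail current recorded on a 2-s step from +50 to −40 mV.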

[16] = Toxicity in ICR mouse assessed as mortality administered through oral gavage; type: organism-based; conditions: in vivo
Mus musculus [17] = experiment: Nephrotoxicity in ICR mouse at 1000 mg/kg administered through oral gavage for 14 consecutive days; type: toxicity, organism-based; conditions: in vivo; in short: as §4

Structure (SMILES) | IC50 [2] | further results
COc1cc(OC)c(CN[C@@H](Cc2cnc[nH]2)C(=O)O)c(OC)c1 | – | inhibition [1]: < 50%
COc1cc(OC)c(CN[C@@H](CCC(=O)O)C(=O)O)c(OC)c1 | 8.4 µM | inhibition [3]: Active; inhibition [4]: Active; inhibition [5]: Active; AUC [6]: 3195.1 µg·L·h; half-life [7]: 1.1 h; Cmax [8]: 1640 ng/mL; AUC [9]: Bld; Cmax [10]: Bld; Drug uptake [11]: Active; inhibition [12]: Active; inhibition [13]: Active
O=C(CCCN1CCN(c2cccc(Cl)c2)CC1)c1c(O)cc(O)cc1O | – | inhibition [1]: < 50%
CC(C)CC(=O)c1c(O)cc(O)cc1OC[C@@H](O)CNC(C)(C)C | 24.1 µM | –
COc1cc(OC)c(C(=O)CC(C)C)c(OCC(O)CNC(C)C)c1 (stereo not given) | 84.8 µM | –
COc1cc(OC)c(C(=O)CN2CCOCC2)c(OC)c1 | 32.4 µM | –
COc1ccc(C(=O)CC(C)C)c(OC[C@H](O)CNC(C)C)c1 | 40.9 µM | –
COc1ccc(C(=O)CC(C)C)c(OC[C@@H](O)CNC(C)C)c1 | 25.6 µM | –
O=C(CCCN1CCCCC1)c1c(O)cc(O)cc1O | 182 µM | –
COc1cc(OC)c(CN[C@@H](CC(=O)O)C(=O)O)c(OC)c1 | 14.4 µM | inhibition [12]: Active
COc1cc(OC)c(CNCC(=O)O)c(OC)c1 | – | inhibition [1]: < 50%
COc1cc(O)c(C(=O)CC(C)C)c(OC)c1 | 51.5 µM | –
CC(C)CC(=O)c1c(O)cc(O)cc1OCc1c(-c2ccccc2)no[n+]1[O-] | 8.5 µM | inhibition [3]: Active; inhibition [4]: Active; inhibition [5]: Active; Drug uptake [11]: Active; inhibition [13]: Active
COc1ccc(C(=O)CC(C)C)c(OCC(O)CNC(C)(C)C)c1 (stereo not given) | 138 µM | –
COc1ccc(C(=O)CC(C)C)c(O)c1 | 113 µM | –
COc1ccc(C(=O)CC(C)C)c(OC[C@@H](O)CNC(C)(C)C)c1 | 53.8 µM | –
COc1ccc(C(=O)CC(C)C)c(OC[C@H](O)CNC(C)(C)C)c1 | 28.2 µM | –
CC(C)CC(=O)c1c(O)cc(O)cc1O | 50.6 to 50.7 µM | –
CC(C)NC(=O)c1c(O)cc(O)cc1O | 92.6 µM | –
CC(C)CC(=O)c1c(O)cc(O)cc1OCC(O)CNC(C)(C)C (stereo not given) | 21.7 µM | –
COc1cc(OC)c(C(=O)CN2CCN(C)CC2)c(OC)c1 | 95.3 µM | –
CCCCNC(=O)c1c(O)cc(O)cc1O | 37.1 µM | –

Structure (SMILES) | IC50 [2] | further results
COc1ccc(C(=O)CC(C)C)c(OCC(O)CNC(C)C)c1 (stereo not given) | – | inhibition [1]: < 50%
COc1cc(OC)c(CN[C@@H](Cc2ccccc2)C(=O)O)c(OC)c1 | – | inhibition [1]: < 50%
COc1cc(OC)c(C(=O)CC(C)C)c(OC)c1 | 11.1 µM | –
COc1cc(OC)c(C(=O)CC(C)C)c(OC[C@@H](O)CNC(C)(C)C)c1 | 11.2 µM | –
COc1cc(OC)c(CNC(C)C)c(OC)c1 | – | inhibition [1]: < 50%
CC(C)CC(=O)c1ccc(O)cc1 | 90.7 µM | –
CC(C)CC(=O)c1c(O)cc(O)cc1OCC(O)CNC(C)C (stereo not given) | 74 µM | –
COc1cc(OC)c(C(=O)CC(C)C)c(OC[C@H](O)CNC(C)C)c1 | 41.3 µM | –
COc1cc(/C=C/C(=O)CC(=O)/C=C/c2ccc(O)c(OC)c2)ccc1O [CURCUMIN] | 2.2 µM | –
COc1cc(OC)c(C(=O)CC(C)C)c(OC[C@H](O)CNC(C)(C)C)c1 | – | inhibition [1]: < 50%
CC(C)CC(=O)c1c(O)cc(O)cc1OC[C@H](O)CNC(C)C | – | inhibition [1]: < 50%
COc1cc(OC)c(C(=O)CC(C)C)c(OCC(O)CNC(C)(C)C)c1 (stereo not given) | 75 µM | –
CC(C)CC(=O)c1c(O)cc(O)cc1OC[C@H](O)CNC(C)(C)C | 37.3 µM | –
CCN1CCN(CC(=O)c2c(OC)cc(OC)cc2OC)CC1 | 22.7 µM | –
CC(=O)c1c(O)cc(O)cc1O [2,4,6-TRIHYDROXYACETOPHENONE] | 195 µM | –
COc1cc(OC)c(C(=O)CC(C)C)c(OC[C@@H](O)CNC(C)C)c1 | 138 µM | –
CC(C)CC(=O)c1c(O)cc(O)cc1OC[C@@H](O)CNC(C)C | – | inhibition [1]: < 50%
COc1cc(OC)c(C(=O)CN2CCCCC2)c(OC)c1 | 24.9 µM | –
COc1cc(OC)c(CN[C@@H](C)C(=O)O)c(OC)c1 | 39.1 µM | –
COc1cc(O)cc(O)c1C(=O)CC(C)C | 5.8 µM | Activity (Mus musculus [14]): Toxic; inhibition [3]: Active; inhibition [4]: Active; inhibition [5]: Active; Drug uptake [11]: Active; inhibition (INH) [15]: Active; LD50 [16]: 2000 mg/kg; Activity (Mus musculus [17]): Toxic; inhibition [13]: Active
CCCCC(=O)c1c(O)cc(O)cc1O | 11.2 µM | –
CN(CCCC(=O)c1c(O)cc(O)cc1O)C1CCCCC1 | 54.8 µM | –
